First the molecules themselves.
B1: tRNA (parent)
chain: GUUCCGUUGGCGUAAUGGUAACGCGUCUCCCUCCUAAGGAGAAGACUGCGGGUUCGAGUCCCGUACGGAACG

Variants at the floor of the assay were thinned out.

Yeast fitness data for 37 variants are collected here from the RNAGym collection of RNA variant scans (doi:10.1126/science.aae0568).

This data set covers variants of B1. In words: yeast fitness relative to wild type (ratio to wild type); higher = fitter; tRNA-Arg(CCU), competitive growth, 37 C, YPD. The essentials:
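Changes in genotype frequencies gave Darwinian fitness relative to wild type. Frequencies were read by 100-nucleotide paired-end sequencing of gene amplicons before and after pooled Saccharomyces cerevisiae strains, carrying tRNA-Arg(CCU) gene variants at the native locus, were competed in YPD at 37°C for 24 hours in six replicates. A genotype was kept only with ≥ 100 starting reads, and estimates < 0.5 were set to 0.5.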
With GUUCCGUUGGCGUAAUGGUAACGCGUCUCCUUCCUCAGGAGAAGACUGCGGGCUCGAGUCCCGUACGGAACG [C31U A36C U53C], the yeast fitness was 0.569.

On to GUUCCGUUGGCGUAAUGGUAACGCGUCUCCUUUGUAAGGCGAAGACUGCGGGUUCGAGUCCCAUACGGAACG [C31U C33U C34G A40C G63A], for which the yeast fitness was ≤ 0.5.

With GUUCCGUUGGCGUAAUGGUAACGCGUCUCCUUCCUAUGGAGAAGACUGCGGGUUCGAGUCCCGUACGGAUCG [C31U A37U A70U], the yeast fitness was 0.558.

For GUUCCGUUGGCGUAAUGGUAACGCGUCUCCUUCCUAAGGAGAAGAGUGCGGGUUCGAGUCCCAUACGGAACG [C31U C46G G63A], the yeast fitness was 0.606.

For the variant GUUCCGUUGGCGUAAUGGUAACGCGUCUCCUUCCUAAGGAGAAGAAUGCGGGUUCGAGUCCCGUACGGACCG [C31U C46A A70C], the yeast fitness was found to be 0.771.

For GUUCCGUUGGCGUAAUGGUAACGCGUCUCCUUUCUACGGAGAAGACUGCGGGUUCGAGUCCCGUACGGAACG [C31U C33U A37C], the yeast fitness is ≤ 0.5.

In the case of GUUCCGUUGGCGUAAUGGUAACGCGUCUCCUUCCUAAGGAGGAGACUGCGGGUUCGAAUCCCGUACGGAACG [C31U A42G G58A], the yeast fitness came out at 0.716.

As for GUUCCGUUGGCGUAAUGGUAACGCGUCUCCUUCCUAAGGAGAAGACUGCGGGUUGGAGUCCCGUACGGACCG [C31U C55G A70C], the yeast fitness was determined as 0.535.

As for GUUCCGUUGGCGUAAUGGUAACGCGUCUCCUUCCUAAGGAGAAGAAUGCGGGUUCGACUCCCGUACGGUACG [C31U C46A G58C A69U], the yeast fitness was 0.543.

As for GUUCCGUUGGCGUAAUGGUAACGCGUCUCCUUCCUAAGGGGAAGACUCCGGGUUCGAGUCCCGUACGGAACG [C31U A40G G48C], the yeast fitness amounted to 0.559.

As to GUUCCGUUGGCGUAAUGGUAACGCGUCUCCUUGCUAAGGAGAAGACUGCCGGUUCGAGUCCCGUACGGAACG [C31U C33G G50C], the yeast fitness is 0.508.

Turning to GUUCCGUUGGCGUAAUGGUAACGCGUCUCCUUCCUAAGGAGAAGACUGCGGGUUCGCGUCCCGUACGGAACG [C31U A57C], the yeast fitness amounted to 0.574.

Consider GUUCCGUUGGCGUAAUGGUAACGCGUCUCCUUGCUAAGGAGAAGACUGCGGGUUCGAGUCCCGUACGGAACG [C31U C33G], for which the yeast fitness worked out at 0.785.

In the case of GUUCCGUUGGCGUAAUGGUAACGCGUCUCCUUUCUAAGGAGAAGACUGCGGGUUCGAGUCCCGUACGGAACG [C31U C33U], the yeast fitness is 0.723.

GUUCCGUUGGCGUAAUGGUAACGCGUCUCCUUCCUAAGGAGAAGACUGAGGGUUCGAGUCCCGUACGGAACG [C31U C49A]: the yeast fitness amounted to 0.783.

Turning to GUUCCGUUGGCGUAAUGGUAACGCGUCUCCUUCCUAAGGAGAAGACUGGGGGUUCGAGUCCCGUACGGAACG [C31U C49G], the yeast fitness came out at 0.914.

For GUUCCGUUGGCGUAAUGGUAACGCGUCUCCUUCCUAAGGAGAGGACUGCGGGUUCGAGUCCCGUACGGAACG [C31U A43G], the yeast fitness came to 1.06.

In the case of GUUCCGUUGGCGUAAUGGUAACGCGUCUCCGUCCUAAGGAGAAGACUGCGGGUCGGAGUCCCGCACGGAACG [C31G U54C C55G U64C], the yeast fitness was ≤ 0.5.

In the case of GUUCCGUUGGCGUAAUGGUAACGCGUCUCCUUCCUAAGGCGAAGACUGUGGAUUCGAGUCCCGUACGGAACG [C31U A40C C49U G52A], the yeast fitness is ≤ 0.5.

On to GUUCCGUUGGCGUAAUGGUAACGCGUCUCCUUCCUAAGGGGAAGACUACGGGUUCGAGUCCCGUACGGAUCG [C31U A40G G48A A70U], for which the yeast fitness came to 0.533.

As to GUUCCGUUGGCGUAAUGGUAACGCGUCUCCUUCCUAAGGAGAAGACUGCGGGUUCGAGUCCGGUACGCAACG [C31U C62G G68C], the yeast fitness worked out at 0.507.

With GUUCCGUUGGCGUAAUGGUAACGCGUCUCCGUCCUAAGGAGAAGACUGCGGGUACGAGUCCCGUACGGAACG [C31G U54A], the yeast fitness came to 0.655.

On to GUUCCGUUGGCGUAAUGGUAACGCGUCUCCUUCCUAAGGAGAAGACUGCGGGUUCGAGUCCCGUACGGCACG [C31U A69C], for which the yeast fitness was 1.04.

For GUUCCGUUGGCGUAAUGGUAACGCGUCUCCUUCCUAAGGAGCAGACUGCGGGUACGAGUCCCGUACGGAACG [C31U A42C U54A], the yeast fitness was ≤ 0.5.

With GUUCCGUUGGCGUAAUGGUAACGCGUCUCCUUCGUAAGGAGAAGACUGUGGAUUCGAGUCCCGUACGGAACG [C31U C34G C49U G52A], the yeast fitness is 0.725.

GUUCCGUUGGCGUAAUGGUAACGCGUCUCCUUCCUCAGGAAAAGACUGCGGGUUCGAGUCCCGUACGGAACG [C31U A36C G41A]: the yeast fitness is ≤ 0.5.

For the variant GUUCCGUUGGCGUAAUGGUAACGCGUCUCCUUACUAAGGAGAUGACUACGGGAUCGAGUCCCGUACGGAACG [C31U C33A A43U G48A U53A], the yeast fitness was ≤ 0.5.

On to GUUCCGUUGGCGUAAUGGUAACGCGUCUCCUUCCUAAGGAGAAGCCUGCGGGUUCGAGUCCCGUACGGAACG [C31U A45C], for which the yeast fitness was 1.25.

GUUCCGUUGGCGUAAUGGUAACGCGUCUCCUUCCUAAGGAGAAGUCUGCGGGUUCGAGUCCCGUACGGAACG [C31U A45U]: the yeast fitness is 1.12.

Regarding GUUCCGUUGGCGUAAUGGUAACGCGUCUCCUUCCUAAGGAGAAGAAUGCGGGUUCGAGUCCCGUACGGAACG [C31U C46A], the yeast fitness is 1.01.

Turning to GUUCCGUUGGCGUAAUGGUAACGCGUCUCCUUCCUAAGGAGAAGAGUGCGGGUUCGAGUCCCGUACGGAACG [C31U C46G], the yeast fitness turned out to be 0.972.

Consider GUUCCGUUGGCGUAAUGGUAACGCGUCUCCUUCCUAAGGAGUUGACUGCGGGUUCGAGUUCCGUACGGUACG [C31U A42U A43U C60U A69U], for which the yeast fitness stood at 0.51.

As for GUUCCGUUGGCGUAAUGGUAACGCGUCUCCUUCCUAAGGAGAAGACUGCGGGUUAGAGUCCCGUACGGAACG [C31U C55A], the yeast fitness stood at 0.749.

Take GUUCCGUUGGCGUAAUGGUAACGCGUCUCCUUCGUAAGGAGAAGACUGUGGAUUCGAGUCCCGUACGGUACG [C31U C34G C49U G52A A69U]: the yeast fitness is ≤ 0.5.

In the case of GUUCCGUUGGCGUAAUGGUAACGCGUCUCCUUUCUAAGGAGCAGACUGCGGGUUCGAGUCCCGUACGGAACG [C31U C33U A42C], the yeast fitness worked out at 0.562.

GUUCCGUUGGCGUAAUGGUAACGCGUCUCCGUCCUAAGGAGAAGACGGCGGGGUCGAGUCUCGUACGAAACG [C31G U47G U53G C61U G68A]: the yeast fitness was ≤ 0.5.

With GUUCCGUUGGCGUAAUGGUAACGCGUCUCCGUCCUAAGGAGAAGACUGCGGGUUCGAGACCCGUUAGGAACG [C31G U59A A65U C66A], the yeast fitness was ≤ 0.5.
